“Also recorded” adds a separate entry of the source.
Experiments:
[1] = tested on: Rugli cells (α1β1); test: Real-time Rugli cell adhesion; assay type: cell-based, rat; settings: xCELLigence
[2] = tested on: PC12 cells (α1β1); test: Real-time PC12 cell adhesion using xCELLigence; assay type: cell-based, rat; settings: for PC12 cell adhesion (cell index), in words: […] 10^4 cells/well, 2 mM Mg^2+; for PC12 cell adhesion (cell index), in words / PC12 cell adhesion in presence of EDTA: 2 h; for PC12 cell adhesion in presence of EDTA: 2 mM EDTA; for PC12 cell adhesion relative to II-27: Mg^2+, % of the level attained with II-27, four independent experiments
[3] = tested on: α2β1; settings: cited from earlier work; for affinity for α2β1, in words: ref [37], [38]; for affinity for the α2 I domain, in words: ref [39], [46]
[4] = tested on: C2C12-α11^+ cells (human α11β1); test: Real-time adhesion of C2C12-α11^+ cells; assay type: cell-based, mouse cells expressing human α11β1; settings: xCELLigence; 25,000 cells/well, 2 h; GPP10 control
[5] = tested on: recombinant human α2 I domain; test: SPBA, wild-type α2 I domain to coated peptides; assay type: binding; settings: 0.1 μg protein/well, four independent experiments
[6] = tested on: C2C12-α2^+ cells (human α2β1); test: Real-time adhesion of C2C12-α2^+ cells; assay type: cell-based, mouse cells expressing human α2β1; settings: xCELLigence; 25,000 cells/well, 2 h; GPP10 control
[7] = tested on: parental C2C12 cells lacking collagen-binding integrins; test: Adhesion of parental C2C12 cells; assay type: cell-based, mouse; settings: real-time adhesion, GPP10 control
[8] = tested on: α1β1; settings: cited from earlier work; for preference of α1β1 and α10β1 among collagens, in words: ref [28], [29]
[9] = tested on: α1β1-expressing Rugli cells; settings: ref [54]; cited from earlier work
[10] = tested on: recombinant human α1 I domain; test: Solid-phase binding assay; settings: conclusion from all data together
[11] = tested on: constitutively active E318W α2 I domain; test: SPBA, constitutively active E318W α2 I domain to coated peptides; assay type: binding; settings: 0.1 μg protein/well, four independent experiments
Method in brief: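 GST-tagged I domain (0.1 μg/well) added to triple-helical peptides coated at 10 μg/ml (1 h, 22 °C), blocked 1 h with TBS/50 mg/ml BSA. Binding 1 h at room temperature in TBS/1 mg/ml BSA with 2 mM MgCl₂ or EDTA. Detected with HRP anti-GST (1:10,000, 1 h) and TMB colour. Mean ± S.E. of four independent experiments, each in triplicate.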

[12] = tested on: constitutively active E317W α1 I domain; test: SPBA, constitutively active E317W α1 I domain to coated peptides; assay type: binding; settings: 0.1 μg protein/well, four independent experiments

## CCCCCCCCCCCCCC(=O)O[C@@H]1[C@@H](C)[C@@]2(O)[C@@H](C=C(CO)C[C@]3(O)C(=O)C(C)=C[C@@H]23)[C@@H]2C(C)(C)[C@]12OC(C)=O [PMA, phorbol 12-myristate 13-acetate, reference compound]
[1]; 1 μM PMA, 30 min
  Effect of PMA treatment on Rugli cell adhesion: increased both the rate of onset of adhesion and the peak cell index

## GAOGER
[2]; xCELLigence
  PC12 cell adhesion (cell index), in words: Moderate binding

## GASGER
[3]
  affinity for α2β1, in words: intermediate or low affinity, which increased upon cell activation

## GDQGVOGEAGAO [II-27-B]
[4]
  C2C12-α11^+ cell adhesion, in words: None of these cells showed any specific binding
[5]
  adhesion of wild-type α2 I domain, in words: did not bind
[2]; xCELLigence
  PC12 cell adhesion in presence of EDTA: no adhesion was observed in the presence of EDTA
  PC12 cell adhesion relative to II-27: ~40%
[6]
  C2C12-α2^+ cell adhesion, in words: None of these cells showed any specific binding
[7]
  parental C2C12 cell adhesion, in words: None of these cells showed any specific binding

## GFPGEN
[8]; expressed within Streptococcus pyogenes collagen-like molecules, ref [40]
  α1β1 selectivity / α1 I domain affinity, in words: selective ligand for α1β1; also recorded: higher affinity for the α1 I domain compared with GFPGER

## GFPGER
[2]; xCELLigence
  PC12 cell adhesion (cell index), in words: weak binding (lower compared with GFOGER)
[9]
  ligand quality for α1β1-expressing Rugli cells, in words: poor ligand for α1β1-expressing Rugli cells
[3]
  affinity for the α2 I domain, in words: high or moderate affinity motifs for the α2 I domain

## GKOGDQGVOGEAGAO [II-27-C]
[4]
  C2C12-α11^+ cell adhesion, in words: None of these cells showed any specific binding
[5]
  adhesion of wild-type α2 I domain, in words: did not bind
[2]; xCELLigence
  PC12 cell adhesion in presence of EDTA: no adhesion was observed in the presence of EDTA
  PC12 cell adhesion relative to II-27: ~40%
  PC12 cell adhesion (cell index), in words: no greater than to GVOGEA
[6]
  C2C12-α2^+ cell adhesion, in words: None of these cells showed any specific binding
[7]
  parental C2C12 cell adhesion, in words: None of these cells showed any specific binding

## GLKGEN
[2]; xCELLigence
  PC12 cell adhesion (cell index), in words: only slight activity

## GLOGEA
[3]
  affinity for the α2 I domain, in words: high or moderate affinity motifs for the α2 I domain

## GLOGER
[8]; ref [37], [38]
  affinity for the α1 I domain versus α2 I domain, in words: relatively higher affinity for the α1 I domain than for the α2 I domain

## GLSGER
[3]
  affinity for α2β1, in words: intermediate or low affinity, which increased upon cell activation

## GMOGER
[2]; xCELLigence
  PC12 cell adhesion (cell index), in words: Moderate binding
[3]
  affinity for the α2 I domain, in words: high or moderate affinity motifs for the α2 I domain

## GPOGPOGEGGKOGDQGVOGEAGAOGV [II-27]
[10]
  overall α1β1 recognition / selectivity, in words: new α1β1-binding activity
[4]
  C2C12-α11^+ cell adhesion, in words: None of these cells showed any specific binding; also recorded: did not bind
[5]
  adhesion of wild-type α2 I domain, in words: did not bind
[2]; real-time binding assay, Mn^2+ vs Mg^2+ (data not shown)
  Increase of PC12 cell binding upon substitution of Mg^2+ with Mn^2+: 65%
[2]; xCELLigence, 25,000 cells/well, mean cell index after 2 h, three experiments
  PC12 cell adhesion, comparison of selected peptides (Fig. 7): bound most strongly to III-7 and then to II-27 and II-28
[6]
  C2C12-α2^+ cell adhesion, in words: None of these cells showed any specific binding; also recorded: did not bind
[11]
  adhesion of active E318W α2 I domain, in words: E317W but not E318W bound strongly
[1]; control Rugli cells
  Rugli cell adhesion without activation, in words: moderate ligand for α1β1
[7]
  parental C2C12 cell adhesion, in words: None of these cells showed any specific binding
[12]
  adhesion of active E317W α1 I domain, in words: E317W but not E318W bound strongly

## GQRGER
[3]
  affinity for α2β1, in words: intermediate or low affinity, which increased upon cell activation

## GROGER
[2]; xCELLigence
  PC12 cell adhesion (cell index), in words: only slight activity
[3]
  affinity for the α2 I domain, in words: high or moderate affinity motifs for the α2 I domain

## GSOGEN
[10]
  overall α1β1 recognition / selectivity, in words: displays little activity

## collagen IV: monomeric pepsin-digested human collagen IV (C-5533) [reference compound]
[8]
  preference of α1β1 and α10β1 among collagens, in words: preferentially bind collagen types IV and VI over fibrillar collagens
[8]; ref [30]
  affinity of α1β1 for collagen IV, in words: high affinity

## collagen VI: collagen type VI
[8]
  preference of α1β1 and α10β1 among collagens, in words: preferentially bind collagen types IV and VI over fibrillar collagens

Reference: PMC3406685 (The Journal of Biological Chemistry, 2012)
